Test [1] deals with E. coli ATCC 25922 biofilms. As to the kind of experiment: Disruption of 24 h established biofilms, XTT. The class given is cell-based, Escherichia coli. As to conditions: 24 h preformed E. coli ATCC 25922 biofilms.
The next test concerns E. coli. The settings on record: ref [50], [10]; cited from earlier work.
Test [2] has as its system S. aureus USA300. As to conditions: ref [10]; cited from earlier work.
Test [3] concerns S. aureus USA300 biofilms. The test can be described thus: Disruption of 24 h established biofilms, XTT. It counts as cell-based, Staphylococcus aureus. The settings on record: 24 h preformed S. aureus USA300 biofilms, 24 h treatment in TSB. Put shortly: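 Exponential-phase TSB culture at 10^5 CFU/mL grew 24 h at 37°C to form biofilms. Plankton was removed with a PBS wash. Biofilms took 10× peptide diluted in fresh TSB for 24 h at 37°C, were washed, then got XTT in TSB for 2 h at 37°C. A450 was blanked on media plus XTT. Growth was expressed as % of untreated biofilm wells.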

For test [4], the system named is S. aureus USA300. As to the kind of experiment: Membrane depolarization, DiBAC4. The class given is cell-based, Staphylococcus aureus. As to conditions: S. aureus USA300, treated at 12.5 μM, DiBAC4(3) fluorescence; Triton X-100 (0.1%) positive control.
In a further test the test system is E. coli ML-35p. The test can be described thus: Outer and inner membrane permeabilization. The class given is cell-based, Escherichia coli. The settings on record: peptides at 6.25 μM, absorbance for 40 min. In short, it runs like this: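 Cells came from a single colony grown overnight in TSB at 37°C and were washed three times in PBS. They were diluted to ~10^6 CFU/mL in PBS containing 0.3 mg/mL TSB. Peptide was 0 to 12.5 μM, with 30 μM nitrocefin or 2.5 mM ONPG per well. Absorbance at 490 and 420 nm was followed for 40 min at 37°C.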

Test [5] deals with S. aureus USA300. The test can be described thus: Membrane permeation, propidium iodide. The settings on record: S. aureus USA300, peptides at 3.12 μM, 10 mM PBS, 37°C, read for 2 h. It counts as cell-based, Staphylococcus aureus. In short, it runs like this:
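Cells were suspended in 10 mM PBS at final OD600 ~0.1 with propidium iodide and serially diluted 10× peptide. They were held at 37°C shaking at 100 rpm. Fluorescence (ex 584/em 620 nm) was read every 5 min for 2 h. Plots used averages of duplicate experiments.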

On to `CO[C@H]1/C=C/O[C@@]2(C)Oc3c(C)c(O)c4c(O)c(cc(O)c4c3C2=O)NC(=O)/C(C)=C\C=C\[C@H](C)[C@H](O)[C@@H](C)[C@@H](O)[C@@H](C)[C@H](OC(C)=O)[C@@H]1C` [rifamycin], for which the Antibiofilm effect entry in test [1] is given as “ineffective”. On to GFKRlVQRlKDFlRKLV-amide [GF-17d3], for which the “Activity against E. coli in the presence of chymotrypsin” value with E. coli is “active”. Besides, the “Activity against S. aureus USA300” value in the test on S. aureus USA300 [2] is on record as “not active”.

Regarding `CCCCCCCCCC(=O)N[C@@H](Cc1c[nH]c2ccccc12)C(=O)N[C@H](CC(N)=O)C(=O)N[C@@H](CC(=O)O)C(=O)N[C@@H]1C(=O)NCC(=O)N[C@@H](CCCN)C(=O)N[C@@H](CC(=O)O)C(=O)N[C@H](C)C(=O)N[C@@H](CC(=O)O)C(=O)NCC(=O)N[C@H](CO)C(=O)N[C@@H]([C@H](C)CC(=O)O)C(=O)N[C@@H](CC(=O)c2ccccc2N)C(=O)O[C@@H]1C` [daptomycin], the “Concentration that essentially eliminated biofilms” value in test [3] came out at 6.25 µM. Moreover, in the test on S. aureus USA300 [4], the Membrane depolarization result was “very weak”. Consider `CN[C@H](CC(C)C)C(=O)N[C@H]1C(=O)N[C@@H](CC(N)=O)C(=O)N[C@H]2C(=O)N[C@H]3C(=O)N[C@H](C(=O)N[C@H](C(=O)O)c4cc(O)cc(O)c4-c4cc3ccc4O)[C@H](O)c3ccc(c(Cl)c3)Oc3cc2cc(c3O[C@@H]2O[C@H](CO)[C@@H](O)[C@H](O)[C@H]2O[C@H]2C[C@](C)(N)[C@H](O)[C@H](C)O2)Oc2ccc(cc2Cl)[C@H]1O` [vancomycin], for which, in the test with E. coli ML-35p, the “Outer membrane permeation (β-lactamase, nitrocefin)” value is recorded as “unable to”. As for `NC[C@H]1O[C@H](O[C@H]2[C@H](O)[C@@H](O[C@H]3O[C@H](CO)[C@@H](O)[C@H](N)[C@H]3O)[C@H](N)C[C@@H]2N)[C@H](N)C[C@@H]1O` [tobramycin], the “Membrane permeation (propidium iodide fluorescence)” value with S. aureus USA300 [5] is reported as “unable to damage bacterial membranes”.

The values are drawn from paper PMC6689428 (Biochimica et biophysica acta. Biomembranes, 2019).
